Assay results taken from ChEMBL document CHEMBL4229372, “Synthesis and anti-mitotic activity of 2,4- or 2,6-disubstituted- and 2,4,6-trisubstituted-2H-pyrazolo[4,3-c]pyridines” (2018).
The source made the active and inactive calls. The calls are words filed in the database; no cut-off is given here.

Tests used:
K562 [1] = test: Growth inhibition of human K562 cells after 72 hrs by Calcein AM dye based fluorescence assay; format: functional; details: K562, 72 h
Procedure, shortened: (§1)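 Cells in DMEM with 10% FBS at 37 °C, 5% CO2, treated in triplicate with six doses for 72 h. Calcein AM was added for 1 h and live-cell fluorescence read at 485/538 nm. GI50 was taken from dose-response curves.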

MCF7 [2] = test: Growth inhibition of human MCF7 cells after 72 hrs by Calcein AM dye based fluorescence assay; format: functional; details: MCF7, 72 h; procedure, shortened: as §1
K562 [3] = test: Cell cycle arrest in human K562 cells assessed as accumulation at sub G1 phase at 10 uM after 24 hrs by propidium iodide staining-based flow cytometric analysis (reference value: 15%); format: functional
K562 [4] = test: Cell cycle arrest in human K562 cells assessed as accumulation at G1 phase at 10 uM after 24 hrs by propidium iodide staining-based flow cytometric analysis (reference value: 34.6%); format: functional
K562 [5] = test: Cell cycle arrest in human K562 cells assessed as accumulation at S phase at 10 uM after 24 hrs by propidium iodide staining-based flow cytometric analysis (reference value: 50.3%); format: functional
K562 [6] = test: Cell cycle arrest in human K562 cells assessed as accumulation at G2/M phase at 10 uM after 24 hrs by propidium iodide staining-based flow cytometric analysis (reference value: 15%); format: functional
MCF7 [7] = test: Cell cycle arrest in human MCF7 cells assessed as accumulation at sub G1 phase at 10 uM after 24 hrs by propidium iodide staining-based flow cytometric analysis (reference value: 7.1%); format: functional
Procedure, shortened: (§2)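 MCF-7 cells in DMEM with 10% FBS and penicillin/streptomycin at 37 °C, 5% CO2. Asynchronous cells were treated 24 h, PBS-washed, trypsinized and quenched with 0.1% trypsin inhibitor. Staining used 5× citrate/IGEPAL/spermine/Tris buffer (pH 7.6) with 50 μg/mL propidium iodide. DNA content was read by 488 nm flow cytometry and cell-cycle phases modelled.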

MCF7 [8] = test: Cell cycle arrest in human MCF7 cells assessed as accumulation at G1 phase at 10 uM after 24 hrs by propidium iodide staining-based flow cytometric analysis (reference value: 60.7%); format: functional; procedure, shortened: as §2
MCF7 [9] = test: Cell cycle arrest in human MCF7 cells assessed as accumulation at S phase at 10 uM after 24 hrs by propidium iodide staining-based flow cytometric analysis (reference value: 34.1%); format: functional; procedure, shortened: as §2
MCF7 [10] = test: Cell cycle arrest in human MCF7 cells assessed as accumulation at G2/M phase at 10 uM after 24 hrs by propidium iodide staining-based flow cytometric analysis (reference value: 5.3%); format: functional; procedure, shortened: as §2
[11] = target: Cyclin-dependent kinase 1 (Homo sapiens) (UniProt P06493); test: Inhibition of CDK1 (unknown origin)
Cyclin-dependent kinase 1 (Homo sapiens), sequence (P06493 whole entry, looked up): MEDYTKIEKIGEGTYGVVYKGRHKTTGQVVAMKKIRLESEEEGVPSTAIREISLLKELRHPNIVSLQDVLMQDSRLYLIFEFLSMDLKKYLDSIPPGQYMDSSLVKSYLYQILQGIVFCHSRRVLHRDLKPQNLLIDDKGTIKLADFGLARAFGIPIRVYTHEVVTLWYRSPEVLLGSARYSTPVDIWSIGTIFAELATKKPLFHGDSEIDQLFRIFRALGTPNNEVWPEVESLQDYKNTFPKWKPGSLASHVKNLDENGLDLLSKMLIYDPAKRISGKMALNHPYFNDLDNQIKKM

SMILES	GI50 (K562 [1])	GI50 (MCF7 [2])	Activity (K562 [3])	Activity (K562 [4])	Activity (K562 [5])	Activity (K562 [6])	Activity (MCF7 [7])	Activity (MCF7 [8])	Activity (MCF7 [9])	Activity (MCF7 [10])	inhibition [11]
CC(C)c1nc(-c2ccccc2)cc2nn(-c3ccccc3)cc12	36.8 µM	91 µM	21.3%	35.1%	46.6%	18.3%	6.7%	62.6%	30.6%	6.9%	inactive
Cc1nccc2nn(-c3ccccc3)cc12	> 100 µM	> 100 µM									inactive
OCCc1cc2nn(-c3ccccc3)cc2cn1	> 100 µM	> 100 µM									inactive
c1ccc(-c2cc3nn(-c4ccccc4)cc3cn2)cc1	3.4 µM	4.8 µM	43%	19.8%	5.5%	74.7%	14.3%	56.8%	26.2%	17%	inactive
Cn1cc2cnc(-c3ccccc3)cc2n1	> 100 µM	> 100 µM									inactive
c1ccc(-n2cc3cnc(C4CC4)cc3n2)cc1	60.5 µM	69.3 µM	19.6%	32.3%	52.2%	15.5%	7.5%	64.7%	29.4%	5.9%	inactive
Cc1nc(CCO)cc2nn(-c3ccccc3)cc12	> 100 µM	> 100 µM									inactive
c1ccc(-n2cc3cnccc3n2)cc1	> 100 µM	> 100 µM									inactive
c1ccc(-n2cc3cnc(-c4ccsc4)cc3n2)cc1	8.3 µM	9.8 µM	34.2%	21.7%	37.3%	41.1%	24.2%	39.5%	29.1%	31.4%	inactive
Cc1nc(C2CC2)cc2nn(-c3ccccc3)cc12	25.9 µM	63.5 µM	15.3%	34.7%	45.8%	19.6%	9%	63.6%	30.2%	6.3%	inactive
